Experimental data taken from ChEMBL document CHEMBL1132433, “6-Substituted 2-oxo-2H-1-benzopyran-3-carboxylic acid as a core structure for specific inhibitors of human leukocyte elastase” (J Med Chem, 1999).

How the values were obtained:
[1] = target: Chymotrypsinogen A (Bos taurus) (UniProt P00766); test: Evaluation of kinetic parameter Ki/KI(1/M.1/S) by its ability to inhibit the Alpha-CT (Bovine alpha-chymotrypsin) enzyme
[2] = target: T1, Neutrophil elastase (Homo sapiens) (UniProt P08246); test: Compound was evaluated for the kinetic parameter Ki/KI(1/M.1/S) by its ability to inhibit the HLE(Human Leukocyte Elastase) enzyme; No inactivation at 10 uM
T1 sequence (whole entry): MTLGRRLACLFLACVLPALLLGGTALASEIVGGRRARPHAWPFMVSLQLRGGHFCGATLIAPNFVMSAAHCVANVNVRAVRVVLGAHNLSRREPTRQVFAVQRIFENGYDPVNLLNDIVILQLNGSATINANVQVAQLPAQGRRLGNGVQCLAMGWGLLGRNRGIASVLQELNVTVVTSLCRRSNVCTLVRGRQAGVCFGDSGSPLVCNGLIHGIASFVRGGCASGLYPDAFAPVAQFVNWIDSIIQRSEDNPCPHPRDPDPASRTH
Outline: (§1)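 HLE, active-site titrated, assayed with MeO-Suc-AAPV-p-NA in 0.1 M Hepes, 0.5 M NaCl, 0.1% Tween 80, pH 8.0, 10% DMSO, 25 °C. Preincubation method ([HLE]0 20 nM, [I]0 1-10 µM) or progress curves (30 nM enzyme, [S]0 100 µM, [I]0 0.05-70 µM), 405 nm. Constants reflect the initial inactivation step. ki, KI fitted.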

[3] = target: Chymotrypsinogen A (Bos taurus) (UniProt P00766); test: Evaluation of kinetic parameter Ki/KI(1/M.1/S) by its ability to inhibit the Alpha-CT (Bovine alpha-chymotrypsin) enzyme; No inactivation at 10 uM
[4] = target: T1, Neutrophil elastase (Homo sapiens); test: Evaluation of kinetic parameter Ki/KI(1/M.1/S) by its ability to inhibit the HLE(Human Leukocyte Elastase) enzyme.; outline: as §1
[5] = target: Prothrombin (Homo sapiens) (UniProt P00734); test: Compound was evaluated for the kinetic parameter Ki/KI(1/M.1/S) by its ability to inhibit human thrombin
Outline: (§2)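 Human thrombin, active-site titrated, with chromogenic substrate S-2238 in 0.01 M Hepes, 0.01 M Tris, 0.1 M NaCl, 0.1% PEG6000, pH 7.5, 10% DMSO, 25 °C. Preincubation method ([THR]0 1.45 nM, [I]0 1-10 µM) or progress curves ([THR]0 0.58 nM, [S]0 10 µM, [I]0 1-14 µM), absorbance at 405 nm. ki and KI fitted; ki/KI = kobs/[I] at low inhibitor.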

[6] = target: Prothrombin (Homo sapiens) (UniProt P00734); test: Evaluation of kinetic parameter Ki/KI(1/M.1/S) by its ability to inhibit human thrombin.; outline: as §2
[7] = target: T1, Neutrophil elastase (Homo sapiens); test: Evaluated for the kinetic parameter Ki/KI(1/M.1/S) by its ability to inhibit the HLE(Human Leukocyte Elastase) enzyme [ki(se-1) andKi(uM)]; outline: as §1
[8] = target: Chymotrypsinogen A (Bos taurus) (UniProt P00766); test: Compound was evaluated for the kinetic parameter Ki/KI(1/M.1/S) by its ability to inhibit the Alpha-CT (Bovine alpha-chymotrypsin) enzyme [ki(se-1) andKi(uM)]
[9] = target: Chymotrypsinogen A (Bos taurus) (UniProt P00766); test: Compound was evaluated for the kinetic parameter Ki/KI(1/M.1/S) by its ability to inhibit the Alpha-CT (Bovine alpha-chymotrypsin) enzyme[ki(se-1) andKi(uM)]
[10] = target: Chymotrypsinogen A (Bos taurus) (UniProt P00766); test: Compound was evaluated for the kinetic parameter Ki/KI(1/M.1/S) by its ability to inhibit the Alpha-CT (Bovine alpha-chymotrypsin) enzyme.

SMILES	Ki/KI [1]	Ki/KI [3]	Ki/KI [4]	Ki/KI [6]	further results
Cc1ccc(OC(=O)c2cc3cc(CCl)ccc3oc2=O)c([N+](=O)[O-])n1	1500 M⁻¹ s⁻¹	–	–	–	Ki/KI [2]: No inactivation
O=C(Nc1cccnc1Cl)c1cc2cc(CCl)ccc2oc1=O	–	No inactivation	–	–	Ki/KI [2]: No inactivation
COc1ccc(NC(=O)c2cc3cc(CCl)ccc3oc2=O)cn1	–	No inactivation	–	–	Ki/KI [2]: No inactivation
Cc1ccnc(OC(=O)c2cc3cc(CCl)ccc3oc2=O)c1	5950 M⁻¹ s⁻¹	–	300 M⁻¹ s⁻¹	–	Ki/KI [5]: 3900 M⁻¹ s⁻¹
CC(C)C(=O)OCc1ccc2oc(=O)c(C(=O)Oc3cncc(Cl)c3)cc2c1	–	No inactivation	45000 M⁻¹ s⁻¹	No inactivation	–
O=C(Oc1cccnc1)c1cc2cc(CCl)ccc2oc1=O	–	–	–	No inactivation	Ki/KI [7]: 770 M⁻¹ s⁻¹; Ki/KI [8]: 14800 M⁻¹ s⁻¹
NCc1ccc2oc(=O)c(C(=O)Oc3cncc(Cl)c3)cc2c1	–	No inactivation	9100 M⁻¹ s⁻¹	No inactivation	–
O=C(Oc1cncc(Cl)c1)c1cc2cc(CCl)ccc2oc1=O	–	–	–	–	Ki/KI [5]: 200 M⁻¹ s⁻¹; Ki/KI [7]: 64600 M⁻¹ s⁻¹; Ki/KI [8]: 31000 M⁻¹ s⁻¹
O=C(Oc1cccnc1[N+](=O)[O-])c1cc2cc(CCl)ccc2oc1=O	4500 M⁻¹ s⁻¹	–	4000 M⁻¹ s⁻¹	–	–
O=C(Oc1ccc(Cl)cn1)c1cc2cc(CCl)ccc2oc1=O	2500 M⁻¹ s⁻¹	–	110 M⁻¹ s⁻¹	No inactivation	–
CC(C)(C)C(=O)OCc1ccc2oc(=O)c(C(=O)Oc3cncc(Cl)c3)cc2c1	–	No inactivation	95500 M⁻¹ s⁻¹	No inactivation	–
CCC(=O)OCc1ccc2oc(=O)c(C(=O)Oc3cncc(Cl)c3)cc2c1	–	No inactivation	62000 M⁻¹ s⁻¹	No inactivation	–
O=C(Oc1cccnc1Cl)c1cc2cc(CCl)ccc2oc1=O	4300 M⁻¹ s⁻¹	–	3310 M⁻¹ s⁻¹	–	–
O=C(Oc1cccc(Cl)n1)c1cc2cc(CCl)ccc2oc1=O	107000 M⁻¹ s⁻¹	–	26000 M⁻¹ s⁻¹	–	Ki/KI [5]: 7200 M⁻¹ s⁻¹
Cc1cccc(OC(=O)c2cc3cc(CCl)ccc3oc2=O)n1	3300 M⁻¹ s⁻¹	–	200 M⁻¹ s⁻¹	No inactivation	–
O=C(Nc1cccnc1)c1cc2cc(CCl)ccc2oc1=O	–	–	–	–	Ki/KI [2]: No inactivation
O=C(Oc1ccccn1)c1cc2cc(CCl)ccc2oc1=O	1670 M⁻¹ s⁻¹	–	420 M⁻¹ s⁻¹	–	Ki/KI [5]: 240 M⁻¹ s⁻¹
Cc1ccc2oc(=O)c(C(=O)Oc3cncc(Cl)c3)cc2c1	–	No inactivation	32500 M⁻¹ s⁻¹	No inactivation	–
Cc1ccc(OC(=O)c2cc3cc(CCl)ccc3oc2=O)cn1	1000 M⁻¹ s⁻¹	–	–	No inactivation	Ki/KI [2]: No inactivation
O=C(Oc1cncc(Cl)c1)c1cc2ccccc2oc1=O	–	No inactivation	32800 M⁻¹ s⁻¹	No inactivation	–
O=C(Oc1cncc(Cl)c1)c1cc2cc(Br)ccc2oc1=O	–	No inactivation	58000 M⁻¹ s⁻¹	–	–
Cc1cncc(OC(=O)c2cc3cc(CCl)ccc3oc2=O)c1	2500 M⁻¹ s⁻¹	–	1000 M⁻¹ s⁻¹	No inactivation	–
CCCC(=O)OCc1ccc2oc(=O)c(C(=O)Oc3cncc(Cl)c3)cc2c1	–	No inactivation	72700 M⁻¹ s⁻¹	No inactivation	–
O=C(Oc1cccnc1Br)c1cc2cc(CCl)ccc2oc1=O	–	–	–	–	Ki/KI [9]: 2700 M⁻¹ s⁻¹; Ki/KI [7]: 3000 M⁻¹ s⁻¹
CC(=O)OCc1ccc2oc(=O)c(C(=O)Oc3cncc(Cl)c3)cc2c1	–	No inactivation	107000 M⁻¹ s⁻¹	No inactivation	–
O=C(Oc1ccccc1)c1cc2cc(CCl)ccc2oc1=O	–	–	23 M⁻¹ s⁻¹	–	Ki/KI [10]: 100000 M⁻¹ s⁻¹; Ki/KI [5]: 200 M⁻¹ s⁻¹
